Data on three compounds can be found in PMC4910733 (Oncoimmunology, 2015).

pIC50: −log10 of the molar value.

Series [1] has as its system HL cell lines, isolated MSC. Briefly: Toxicity by mitochondrial potential. In kind it is cell-based, human. The note with it: for toxic effect (mitochondrial potential, JC-1): HL cell lines or isolated MSC, 2.5 up to 10 μM, 48, 72 and 96 h (not shown).
Series [2] deals with NK cell killing of HL cell lines (L428, L540, KMH2). Format: cell-based, human. The note with it: L428 and L540 treated 24 h at 10 μM, E:T 10:1. The gist of the method:
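NK cells purified to >96%, stimulated with 0.5 µg/mL PHA plus 10 ng/mL rIL-2, then cultured 15 d in RPMI1640 with 10% FCS and rIL-2; n = 6. Target HL cells were pre-exposed 24 h to medium, DMSO or test compound (10 µM). 4-h 51Cr release at E:T 10:1. Some effectors received anti-NKG2D mAb (5 µg/mL) or isotype control. Specific lysis = (experimental − spontaneous)/(maximum − spontaneous).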

The target of series [3] is T1, MMP-2 (Homo sapiens, UniProt P08253).
T1 sequence (P08253 110-660): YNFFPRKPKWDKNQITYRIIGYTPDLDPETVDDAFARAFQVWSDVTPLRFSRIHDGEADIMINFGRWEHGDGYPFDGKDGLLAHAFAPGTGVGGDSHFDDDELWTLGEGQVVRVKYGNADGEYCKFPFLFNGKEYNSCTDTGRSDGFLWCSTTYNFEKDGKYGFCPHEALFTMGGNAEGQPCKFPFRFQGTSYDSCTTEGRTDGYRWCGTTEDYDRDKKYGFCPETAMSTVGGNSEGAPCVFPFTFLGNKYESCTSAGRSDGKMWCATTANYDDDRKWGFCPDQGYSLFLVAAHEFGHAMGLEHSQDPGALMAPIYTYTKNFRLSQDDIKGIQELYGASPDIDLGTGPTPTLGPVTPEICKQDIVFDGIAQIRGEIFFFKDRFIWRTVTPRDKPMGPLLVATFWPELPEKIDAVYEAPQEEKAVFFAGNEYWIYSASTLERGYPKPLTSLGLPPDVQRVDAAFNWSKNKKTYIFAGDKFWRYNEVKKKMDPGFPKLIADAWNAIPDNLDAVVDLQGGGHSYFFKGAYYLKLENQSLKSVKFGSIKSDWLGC
Put plainly: MMP inhibition assay. In kind it is biochemical. The settings on record: read-out: MMP2 IC50; average of three determinations, SD <10%. The procedure, abridged:
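Pro-MMP-2 was activated with APMA 2 mM, 1 h, 37°C. Enzyme (0.56 nM final) and test compound were incubated 3 h at 25°C in 50 mM Tris pH 7.5, 150 mM NaCl, 10 mM CaCl2, 0.05% Brij-35, 1% DMSO. Mca-Lys-Pro-Leu-Gly-Leu-Dap(Dnp)-Ala-Arg-NH2 at 2 µM final. Fluorescence (ex 325/em 400 nm) recorded every 15 s for 20 min, in duplicate. IC50 from vi/vo = 1/(1+[I]/IC50).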

Series [4] has as its target T2, Recombinant human ADAM10 (Homo sapiens, UniProt O14672).
T2 sequence (O14672 214-748): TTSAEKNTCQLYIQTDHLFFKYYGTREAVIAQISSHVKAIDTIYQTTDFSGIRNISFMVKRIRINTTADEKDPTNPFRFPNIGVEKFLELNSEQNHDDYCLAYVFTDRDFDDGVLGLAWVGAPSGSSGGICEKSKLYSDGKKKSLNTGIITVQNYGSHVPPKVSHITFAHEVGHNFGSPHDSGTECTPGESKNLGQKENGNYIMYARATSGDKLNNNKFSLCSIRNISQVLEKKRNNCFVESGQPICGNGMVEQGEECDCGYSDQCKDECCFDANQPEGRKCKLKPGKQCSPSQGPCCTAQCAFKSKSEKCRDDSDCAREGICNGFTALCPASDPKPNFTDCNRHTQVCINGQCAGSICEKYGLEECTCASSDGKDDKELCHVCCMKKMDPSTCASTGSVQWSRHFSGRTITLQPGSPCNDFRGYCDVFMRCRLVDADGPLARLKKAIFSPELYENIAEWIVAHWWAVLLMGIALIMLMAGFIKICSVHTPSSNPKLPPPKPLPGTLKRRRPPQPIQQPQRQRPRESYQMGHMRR
Put plainly: In vitro enzymatic inhibition assay. In kind it is biochemical. The settings on record: read-out: ADAM10 IC50; average of three determinations, SD <10%.

In series [5] the target is Recombinant human MMP-14 catalytic domain (Homo sapiens, UniProt P50281). Put plainly: MMP inhibition assay. In kind it is biochemical. The settings on record: read-out: MMP14 IC50; average of three determinations, SD <10%. The procedure, abridged: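 Recombinant human MMP-14 catalytic domain (1.0 nM final) was preincubated 3 h at 25°C with test compound in 50 mM Tris pH 7.5, 150 mM NaCl, 10 mM CaCl2, 0.05% Brij-35, 1% DMSO. Substrate Mca-Lys-Pro-Leu-Gly-Leu-Dap(Dnp)-Ala-Arg-NH2 at 2 µM final. Fluorescence (ex 325/em 400 nm) read every 15 s for 20 min, in duplicate. IC50 from vi/vo = 1/(1+[I]/IC50).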

For series [6], the target named is MMP-9 (Homo sapiens, UniProt P14780). Put plainly: MMP inhibition assay. The settings on record: read-out: MMP9 IC50; average of three determinations, SD <10%. Format: biochemical. The procedure, abridged: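 APMA-activated MMP-9 (1 mM, 1 h, 37°C), 1.3 nM final, was preincubated with test compound 3 h at 25°C in 50 mM Tris pH 7.5, 150 mM NaCl, 10 mM CaCl2, 0.05% Brij-35, 1% DMSO. Fluorogenic substrate Mca-Lys-Pro-Leu-Gly-Leu-Dap(Dnp)-Ala-Arg-NH2 at 2 µM final. Cleavage monitored (ex 325/em 400 nm) every 15 s for 20 min, in duplicate. IC50 via vi/vo = 1/(1+[I]/IC50).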
Chain of MMP-9 (P14780 107-707 limits assumed): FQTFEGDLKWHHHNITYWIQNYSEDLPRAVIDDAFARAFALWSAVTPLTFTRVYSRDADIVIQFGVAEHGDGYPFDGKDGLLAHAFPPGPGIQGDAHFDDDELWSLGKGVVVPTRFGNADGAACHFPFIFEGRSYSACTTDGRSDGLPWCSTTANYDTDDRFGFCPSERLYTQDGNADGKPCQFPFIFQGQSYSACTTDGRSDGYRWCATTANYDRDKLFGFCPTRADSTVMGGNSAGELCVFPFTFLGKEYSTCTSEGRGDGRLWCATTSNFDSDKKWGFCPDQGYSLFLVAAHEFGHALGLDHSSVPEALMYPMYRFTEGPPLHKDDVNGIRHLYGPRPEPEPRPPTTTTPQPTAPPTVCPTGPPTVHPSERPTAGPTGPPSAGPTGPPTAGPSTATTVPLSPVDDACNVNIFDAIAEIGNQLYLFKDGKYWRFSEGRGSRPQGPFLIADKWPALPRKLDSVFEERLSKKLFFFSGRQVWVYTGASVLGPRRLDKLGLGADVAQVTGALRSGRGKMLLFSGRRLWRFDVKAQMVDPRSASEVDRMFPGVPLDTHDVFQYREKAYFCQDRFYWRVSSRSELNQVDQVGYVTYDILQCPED

Turning to `CNC(=O)[C@@H](NC(=O)[C@H](CCCc1ccccc1)[C@H](C)N(O)C=O)C(C)(C)C` [GI254023X], the “toxic effect (mitochondrial potential, JC-1)” value in series [1] is “did not exert any toxic effect”. In series [2], the “increase of NK cell killing” value is given as 2–3 fold.
As a reminder, the pIC50 is the negative decadic logarithm of the IC50, by convention in mol/L. With `NC(=O)NCCC[C@@H](NS(=O)(=O)c1ccc(OCc2cc(Br)cc(Br)c2)cc1)C(=O)NO` [JG26], the pIC50 was 6.62 in series [3], 6.82 in series [4], 4.71 in series [5] and 5.79 in series [6]. For the same compound, in series [1], the “toxic effect (mitochondrial potential, JC-1)” value is “did not exert any toxic effect”. Further, in series [2], the “increase of NK cell killing” value is 2–3 fold.
Turning to `[Na+].[Na+].[Na+].[O]=[V]([O-])([O-])[O-]` [Na3VO4, sodium orthovanadate], the “toxicity (JC1 staining)” value in series [1] (HL cell lines, 100 μM as pervanadate, 40 min at 37°C (not shown)) was “not toxic”.
